# This is a sample that favours compounds with a hit; in the whole collection about 3.1% have one here.
# CFTR F508del cor: CFTR F508del correction in bronchial cells; CFBE cells, YFP halide quenching; stimulated with forskolin plus potentiator P3; % fluorescence drop versus neutral controls; activity (quench increase), % at 7.58 µM; 350,000 tested, 0.36% active; AID 720511;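 active means mean added fluorescence quench of at least 8% versus neutral control, with both replicates also reaching 8%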;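 further: cells transiently co-express mutant CFTR-F508del with the halide-sensitive YFP; corrector assay measuring rescue of mutant channel to the surface after 24 h compound exposure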
# rRNA inh HTS: inhibits bacterial ribosomal RNA function over humanized ribosomes; 350,000 tested, 1.6% active; AID 720706; E. coli WT GFP vs humanized-ribosome RFP mutants, fluorescence, 24 h; hits give low values; DMSO median 0, no signal -100; GFP signal change (wild-type ribosome), % (concentration not given with the values);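 active means significant combined selectivity score with lowered wild-type GFP, culture density cut under 30%, mutant RFP and density less affected; inactive means any of these conditions unmet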
# S100A4 inh HTS: inhibitors of human S100A4 binding to myosin IIA peptide. inhibition, % at 10.7 µM. 360,000 tested, 0.14% active. P26447. S100A4/TAMRA-MyoIIA peptide fluorescence polarization;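 active means mean inhibition of at least 70% across replicates, with every replicate also reaching that level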
# Target sequence (P26447 whole entry, looked up): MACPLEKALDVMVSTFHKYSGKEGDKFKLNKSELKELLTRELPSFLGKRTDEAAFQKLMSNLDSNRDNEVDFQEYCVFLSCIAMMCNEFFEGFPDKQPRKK
#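 Material: S100A4 monomer (human). Medium: Calcium-containing HEPES buffer, pH 7.2. Probe or stimulus: labelled myosin peptide probe, 5 nM. Compound dosing: one concentration per compound. Timing: polarization read 5 min after assay mix addition, stable 5–60 min. Benchmarks: DMSO as neutral control, TFP as positive control.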
# ERAP1 HTS inh: ERAP1 (human) enzyme inhibition; Q9NZ08; recombinant ERAP1, Leu-AMC fluorescence, 60 min; inhibition, % at 10.7 µM; 340,000 tested, 0.15% active; AID 652197;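 active means mean replicate inhibition of at least 30%, or all replicates individually reaching that 30% level; inactive means mean below 30% and not every replicate reaching it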;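 further: 0% = neutral control wells and 100% = L-leucinethiol positive control wells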
# SIRT5 block: blocks human SIRT5 desuccinylation of peptide; inhibition, % at 15 µM; 330,000 tested, 1.1% active; Q9NXA8; Purified SirT5, succinyl-peptide AMC, trypsin-coupled fluorescence; AID 652115; in the data active means inhibition above about 15%
# Target sequence (Q9NXA8 whole entry, looked up): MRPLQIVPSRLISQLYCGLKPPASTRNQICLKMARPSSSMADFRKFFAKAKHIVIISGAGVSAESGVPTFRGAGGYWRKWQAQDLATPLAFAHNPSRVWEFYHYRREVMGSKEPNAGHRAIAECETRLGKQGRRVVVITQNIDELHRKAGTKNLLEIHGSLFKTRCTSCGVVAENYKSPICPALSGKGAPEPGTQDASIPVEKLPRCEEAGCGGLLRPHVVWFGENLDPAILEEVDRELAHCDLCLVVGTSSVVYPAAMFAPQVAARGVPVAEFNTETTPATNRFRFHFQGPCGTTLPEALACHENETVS
# The depositor's hits bear a star; · = not tested or not shown.
SMILES,CFTR F508del cor,rRNA inh HTS,S100A4 inh HTS,ERAP1 HTS inh,SIRT5 block
COC(=O)c1ccsc1NC(=O)c1ccco1,3,8,12,3,-2
CCC(=O)N1CC2(C1)[C@H](c1ccccc1)[C@H](CO)N2Cc1ccccc1OC,0,-3,-3,0,23*
COc1ccc(C(=O)C2CCCN(S(=O)(=O)N(C)C)C2)c(C)c1 (stereo not given),-2,-7,-5,1,-1
CO[C@@H]1CN(C)C(=O)c2ccc(NC(=O)Nc3c(C)noc3C)cc2OC[C@@H](C)N(CC2CC2)C[C@H]1C,-1,2,-3,-3,-1
O=C(C[C@@H]1CC[C@H](NC(=O)c2ccccn2)[C@H](CO)O1)NCc1cccc(F)c1,-3,4,-9,-2,-2
CC(C)NC(=O)N(C)C[C@H]1Oc2ccc(NC(=O)Cc3ccccc3)cc2C(=O)N([C@@H](C)CO)C[C@@H]1C,-3,1,0,1,-3
CC(=O)Nc1ccc(C(=O)CSc2nnc(-c3ccccc3F)n2CCc2ccccc2)cc1,-2,-35*,-1,·,1
O=S(=O)(Cc1ccccc1)N1CCCCN2[C@H](CO)[C@@H](c3ccc(C#Cc4ccccc4)cc3)[C@@H]2C1,2,6,6,2,-3
O=C(Nc1ccc(S(=O)(=O)NCC2CCCO2)cc1)c1cccc(F)c1 (stereo not given),0,-2,-6,0,0
C[C@@H]1CN([C@@H](C)CO)C(=O)CCCn2cc(nn2)CO[C@H]1CN(C)CC1CCCC1,2,2,-2,2,1
Cc1ccc(N/C=C(\[N+](=O)[O-])S(=O)(=O)c2ccccc2)cc1,-1,-22*,0,2,-1
O=C(CSc1ccc(-c2cccnc2)nn1)N1CCCc2ccccc21,-1,-23*,4,6,1
S=C1SCN(Cc2cccnc2)CN1Cc1ccccc1,-3,-29*,-2,-4,5
COc1ccc(C2C3=C(CCCC3=O)N(CC(=O)O)C3=C2C(=O)CCC3)cc1Cl,-1,10,-4,31*,-24
COc1ccc2c3c([nH]c2c1)[C@H](CO)N(C(=O)c1ccncc1)CC31CCN(C(=O)CC2CC2)CC1,-2,0,7,7,2
CCCNc1nc(N2CCCC2)nc(N2CCCC2)n1,3,-21*,-3,-2,-6
NS(=O)(=O)c1ccc(NC(=O)CSc2nnc(NC3CC3)s2)cc1,4,6,-3,4,-3
O=C(C[C@H]1C=C[C@H](NC(=O)C2CCOCC2)[C@H](CO)O1)NCC1CC1,0,1,4,-1,0
CCC(C)C(CO)NCCCn1cnc2c(SC)ncnc21 (stereo not given),-7,13,-3,8,26*
Cc1cc(Cl)cc(C)c1OCCn1ccnc1,13*,-18,3,0,0
CN(c1ccccc1)S(=O)(=O)c1cccc(C(=O)OCC(=O)NCc2ccco2)c1,-2,-24*,0,3,0
CC(=O)NC(c1ccccc1)c1cc(Cl)c2cccnc2c1O (stereo not given),3,-45,-1,-3,-1
Cc1ccc(N(CN2C(=O)c3ccccc3C2=O)C(=O)c2ccc([N+](=O)[O-])cc2[N+](=O)[O-])cc1,0,-1,2,0,112*
Cc1ccc(S(=O)(=O)NCC[C@H]2CC[C@H](NC(=O)c3cnccn3)[C@H](CO)O2)cc1,2,-6,1,2,-2
C[C@@H]1CN([C@@H](C)CO)C(=O)c2cc(C#Cc3ccccc3F)cnc2O[C@H]1CN(C)C(=O)C1CCC1,-2,0,0,1,-2
SMILES,CFTR F508del cor,rRNA inh HTS,S100A4 inh HTS,ERAP1 HTS inh,SIRT5 block
CCC(=O)N1C[C@H](C)[C@@H](OC)CN(C)C(=O)c2ccc(NC(=O)Nc3ccccc3)cc2OC[C@H]1C,-1,-6,124*,2,5
COc1ccc(N2CCN(C(=O)c3ccc(Br)cc3)CC2)c([N+](=O)[O-])c1,-1,-24*,-3,4,-1
O=C(O)CN1C(=O)/C(=C\c2cccc(OCc3ccc(Cl)cc3Cl)c2)SC1=S,-2,-41,-2,4,15*
CC(C)[C@H](NC(=O)c1ccccc1Cl)C(=O)Nc1nc(-c2ccccn2)cs1,3,-29*,0,-2,-9
O=C(COC(=O)c1cc(Cl)ccc1Cl)NC1CCCC1,-1,4,4,1,0
C/C(=N/OC(=O)C1CC1c1ccccc1)c1ccccc1 (stereo not given),-1,-21*,-20,0,-3
CCOC(=O)COc1cc(-n2c(=S)[nH]c3ccccc3c2=O)c(Cl)cc1Cl,-3,-23*,-1,-2,-3
O=C(Nc1ccccc1C(=O)N/N=C/c1ccc(O)cc1)c1ccccc1,-2,-30*,7,7,2
COc1ccc(-n2c(=S)[nH]c3ncccc3c2=O)cc1,2,10,1,·,15*
Cc1noc(C)c1S(=O)(=O)N(C)C[C@@H]1OCCCC[C@H](C)Oc2ccc(NS(=O)(=O)c3cccs3)cc2C(=O)N([C@H](C)CO)C[C@H]1C,-1,2,-16,4,2
O=c1[nH]c(=S)[nH]c2sccc12,1,6,6,50*,1
CN(C)S(=O)(=O)c1ccc2c(c1)/C(=C/c1cc3c([nH]1)CCCC3)C(=O)N2,8.6*,15,14,1,1
COc1ccc(OCc2cc(C(=O)N3CCCCCCC3)no2)c(Cl)c1,2,-44,-2,1,-9
COc1cccc2sc(NC(=O)c3ccc(S(=O)(=O)N4CCOCC4)cc3)nc12,-2,-16,10,3,15*
C[C@@H]1CN([C@H](C)CO)C(=O)c2cc(NS(=O)(=O)c3ccc(Cl)cc3)ccc2O[C@@H](C)CCCCO[C@H]1CN(C)Cc1ccc(C(F)(F)F)cc1,0,1,10,1,10
Cc1ccc(Nc2nnc(SCC(=O)c3c(N)n(C4CC4)c(=O)[nH]c3=O)s2)cc1C,3,2,-24,2,-6
O=C(C[C@H]1CC[C@@H](NS(=O)(=O)c2ccc(F)cc2)[C@@H](CO)O1)NC1CCCCC1,-2,0,22,3,-2

# Screening data as filed in PubChem BioAssay.
